Activity calls are given as the source filed them. The rule behind the calls is not given here.
What was measured:
Mus musculus [1] = test: Neurotoxicity in mouse at 30 mg/kg, ip after 4 hrs by 6Hz psychomotor seizure test; assay type: toxicity, organism-based; parameters: dose 30 mg/kg, route intraperitoneal; details: in vivo
Outline: (§1)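 Mice dosed ip in 30% polyethylene glycol and placed on a rotorod at 6 rpm. An animal is scored toxic if it falls off three times within 1 min.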

Mus musculus [2] = test: Neurotoxicity in mouse at 100 mg/kg, ip after 6 hrs by 6Hz psychomotor seizure test; assay type: toxicity, organism-based; parameters: dose 100 mg/kg, route intraperitoneal; details: in vivo; outline: as §1
Mus musculus [3] = test: Anticonvulsant activity in mouse assessed as protection against maximal electroshock-induced seizures at 300 mg/kg, ip after 0.5 hrs; assay type: functional, organism-based; parameters: dose 300 mg/kg
Outline: (§2)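 Mice dosed ip in 30% polyethylene glycol. Corneas pretreated with 1% tetracaine, then 60 Hz alternating current (50 mA) applied for 0.2 s via corneal electrodes. Protection means absence of the hindlimb tonic extensor component. Scored as number protected/number tested.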

Mus musculus [4] = test: Anticonvulsant activity in mouse assessed as protection against maximal electroshock-induced seizures at 100 mg/kg, ip after 4 hrs; assay type: functional, organism-based; parameters: dose 100 mg/kg; outline: as §2
Mus musculus [5] = test: Anticonvulsant activity in mouse assessed as protection against maximal electroshock-induced seizures at 300 mg/kg, ip after 4 hrs; assay type: functional, organism-based; parameters: dose 300 mg/kg; outline: as §2
Mus musculus [6] = test: Neurotoxicity in mouse at 30 mg/kg, ip after 0.5 hrs by 6Hz psychomotor seizure test; assay type: toxicity, organism-based; parameters: dose 30 mg/kg, route intraperitoneal; details: in vivo; outline: as §1
Mus musculus [7] = test: Anticonvulsant activity in mouse assessed as protection against maximal electroshock-induced seizures at 30 mg/kg, ip after 2 hrs; assay type: functional, organism-based; parameters: dose 30 mg/kg; outline: as §2
Mus musculus [8] = test: Anticonvulsant activity in mouse assessed as protection against subcutaneous pentylenetetrazole-induced seizures at 100 mg/kg, ip after 0.5 hrs; assay type: functional, organism-based; parameters: dose 100 mg/kg
Mus musculus [9] = test: Anticonvulsant activity in mouse assessed as protection against maximal electroshock-induced seizures at 30 mg/kg, ip after 1 hr; assay type: functional, organism-based; parameters: dose 30 mg/kg; outline: as §2
Mus musculus [10] = test: Neurotoxicity in mouse at 100 mg/kg, ip after 0.5 hrs by 6Hz psychomotor seizure test; assay type: toxicity, organism-based; parameters: dose 100 mg/kg, route intraperitoneal; details: in vivo; outline: as §1
Mus musculus [11] = test: Anticonvulsant activity in mouse assessed as protection against maximal electroshock-induced seizures at 30 mg/kg, ip after 0.25 hrs; assay type: functional, organism-based; parameters: dose 30 mg/kg; outline: as §2
Mus musculus [12] = test: Neurotoxicity in mouse at 100 mg/kg, ip after 1 hrs by 6Hz psychomotor seizure test; assay type: toxicity, organism-based; parameters: dose 100 mg/kg, route intraperitoneal; details: in vivo; outline: as §1
Mus musculus [13] = test: Anticonvulsant activity in mouse assessed as protection against subcutaneous pentylenetetrazole-induced seizures at 30 mg/kg, ip after 4 hrs; assay type: functional, organism-based; parameters: dose 30 mg/kg
Mus musculus [14] = test: Anticonvulsant activity in mouse assessed as protection against subcutaneous pentylenetetrazole-induced seizures at 300 mg/kg, ip after 0.5 hrs; assay type: functional, organism-based; parameters: dose 300 mg/kg
Mus musculus [15] = test: Neurotoxicity in mouse at 100 mg/kg, ip after 0.25 hrs by 6Hz psychomotor seizure test; assay type: toxicity, organism-based; parameters: dose 100 mg/kg, route intraperitoneal; details: in vivo; outline: as §1
Mus musculus [16] = test: Anticonvulsant activity in mouse assessed as protection against maximal electroshock-induced seizures at 30 mg/kg, ip after 6 hrs; assay type: functional, organism-based; parameters: dose 30 mg/kg; outline: as §2
Mus musculus [17] = test: Neurotoxicity in mouse at 100 mg/kg, ip after 2 hrs by 6Hz psychomotor seizure test; assay type: toxicity, organism-based; parameters: dose 100 mg/kg, route intraperitoneal; details: in vivo; outline: as §1
Mus musculus [18] = test: Neurotoxicity in mouse at 100 mg/kg, ip after 4 hrs by 6Hz psychomotor seizure test; assay type: toxicity, organism-based; parameters: dose 100 mg/kg, route intraperitoneal; details: in vivo; outline: as §1
Mus musculus [19] = test: Anticonvulsant activity in mouse assessed as protection against subcutaneous pentylenetetrazole-induced seizures at 100 mg/kg, ip after 4 hrs; assay type: functional, organism-based; parameters: dose 100 mg/kg
Mus musculus [20] = test: Neurotoxicity in mouse at 300 mg/kg, ip after 4 hrs by 6Hz psychomotor seizure test; assay type: toxicity, organism-based; parameters: dose 300 mg/kg, route intraperitoneal; details: in vivo; outline: as §1
Mus musculus [21] = test: Anticonvulsant activity in mouse assessed as protection against subcutaneous pentylenetetrazole-induced seizures at 30 mg/kg, ip after 0.5 hrs; assay type: functional, organism-based; parameters: dose 30 mg/kg
Mus musculus [22] = test: Anticonvulsant activity in mouse assessed as protection against maximal electroshock-induced seizures at 100 mg/kg, ip after 0.5 hrs; assay type: functional, organism-based; parameters: dose 100 mg/kg; outline: as §2
Mus musculus [23] = test: Anticonvulsant activity in mouse assessed as protection against maximal electroshock-induced seizures at 30 mg/kg, ip after 4 hrs; assay type: functional, organism-based; parameters: dose 30 mg/kg; outline: as §2
Mus musculus [24] = test: Anticonvulsant activity in mouse assessed as protection against maximal electroshock-induced seizures at 30 mg/kg, ip after 0.5 hrs; assay type: functional, organism-based; parameters: dose 30 mg/kg; outline: as §2
Mus musculus [25] = test: Anticonvulsant activity in mouse assessed as protection against subcutaneous pentylenetetrazole-induced seizures at 300 mg/kg, ip after 4 hrs; assay type: functional, organism-based; parameters: dose 300 mg/kg
Mus musculus [26] = test: Anticonvulsant activity in mouse assessed as protection against maximal electroshock-induced seizures at 100 mg/kg, ip after 0.25 hrs; assay type: functional, organism-based; parameters: dose 100 mg/kg; outline: as §2
Mus musculus [27] = test: Anticonvulsant activity in mouse assessed as protection against maximal electroshock-induced seizures at 100 mg/kg, ip after 1 hrs; assay type: functional, organism-based; parameters: dose 100 mg/kg; outline: as §2
Mus musculus [28] = test: Anticonvulsant activity in mouse assessed as peak time to protect against electrically-induced seizure at 100 mg/kg, ip by 6Hz psychomotor seizure test; assay type: functional; details: route intraperitoneal
Outline: (§3)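 Mice dosed ip in 30% polyethylene glycol, then given a 6 Hz, 32 mA corneal stimulus. Animals lacking the minimal clonic phase and stereotyped automatistic behaviours count as protected. Data are number protected/number tested at each time after dosing.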

Mus musculus [29] = test: Protective index, ratio of TD50 for neurotoxicity in ip dosed mouse to ED50 for anticonvulsant activity in mouse by 6Hz psychomotor seizure test; assay type: functional
Outline: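 Mice dosed ip in 30% polyethylene glycol. TD50 comes from rotorod toxicity at 6 rpm (three falls in 1 min). ED50 comes from 6 Hz, 32 mA seizure protection. Both are from probit analysis with 95% confidence intervals, and the index is TD50/ED50.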

Mus musculus [30] = test: Anticonvulsant activity in ip dosed mouse assessed as protection against 32mA-induced seizure measured after 0.25 to 0.5 hrs by 6Hz psychomotor seizure test
Mus musculus [31] = test: Anticonvulsant activity in mouse assessed as protection against maximal electroshock-induced seizures at 100 mg/kg, ip after 2 hrs; assay type: functional, organism-based; parameters: dose 100 mg/kg; outline: as §2
Mus musculus [32] = test: Anticonvulsant activity in mouse assessed as protection against maximal electroshock-induced seizures at 100 mg/kg, ip after 6 hrs; assay type: functional, organism-based; parameters: dose 100 mg/kg; outline: as §2
Mus musculus [33] = test: Anticonvulsant activity in mouse assessed as protection against 32mA-induced seizure at 100 mg/kg, ip after 4 hrs by 6Hz psychomotor seizure test; assay type: functional, organism-based; parameters: dose 100 mg/kg; outline: as §3
Mus musculus [34] = test: Anticonvulsant activity in mouse assessed as protection against 32mA-induced seizure at 100 mg/kg, ip after 2 hrs by 6Hz psychomotor seizure test; assay type: functional, organism-based; parameters: dose 100 mg/kg; outline: as §3
Mus musculus [35] = test: Neurotoxicity in mouse at 300 mg/kg, ip after 0.5 hrs by 6Hz psychomotor seizure test; assay type: toxicity, organism-based; parameters: dose 300 mg/kg, route intraperitoneal; details: in vivo; outline: as §1
Mus musculus [36] = test: Anticonvulsant activity in mouse assessed as protection against 32mA-induced seizure at 100 mg/kg, ip after 1 hr by 6Hz psychomotor seizure test; assay type: functional, organism-based; parameters: dose 100 mg/kg; outline: as §3
Mus musculus [37] = test: Anticonvulsant activity in mouse assessed as protection against 32mA-induced seizure at 100 mg/kg, ip after 0.5 hrs by 6Hz psychomotor seizure test; assay type: functional, organism-based; parameters: dose 100 mg/kg; outline: as §3
Mus musculus [38] = test: Anticonvulsant activity in mouse assessed as protection against 32mA-induced seizure at 100 mg/kg, ip after 0.25 hrs by 6Hz psychomotor seizure test; assay type: functional, organism-based; parameters: dose 100 mg/kg; outline: as §3

SMILES | Activity (Mus musculus [1]) | Activity (Mus musculus [3]) | Activity (Mus musculus [4]) | Activity (Mus musculus [5]) | Activity (Mus musculus [6]) | Activity (Mus musculus [8]) | Activity (Mus musculus [10]) | Activity (Mus musculus [12]) | Activity (Mus musculus [13]) | Activity (Mus musculus [14]) | Activity (Mus musculus [18]) | Activity (Mus musculus [19]) | Activity (Mus musculus [21]) | Activity (Mus musculus [22]) | Activity (Mus musculus [23]) | Activity (Mus musculus [24]) | Activity (Mus musculus [25]) | Time (Mus musculus [28]) [h] | Ratio TD50/ED50 (Mus musculus [29]) | ED50 (Mus musculus [30]) [mg/kg] | further results
CCCc1cc(C(O)C(F)(F)F)ccc1O (configuration not stated) | Non-toxic | Active | inactive | Active | Non-toxic | inactive | Non-toxic | Non-toxic | inactive | Active | Non-toxic | inactive | inactive | inactive | inactive | inactive | inactive |  |  |  | Activity (Mus musculus [2]): Non-toxic; Activity (Mus musculus [7]): inactive; Activity (Mus musculus [9]): inactive; Activity (Mus musculus [11]): inactive; Activity (Mus musculus [15]): Non-toxic; Activity (Mus musculus [16]): inactive; Activity (Mus musculus [17]): Non-toxic; Activity (Mus musculus [20]): Non-toxic
CCCc1cc(C(O)C(F)(F)F)cc(Br)c1O (configuration not stated) |  | inactive | inactive | inactive |  | inactive | Non-toxic | Non-toxic | inactive | inactive | Non-toxic | inactive | inactive | inactive | inactive | inactive | inactive |  |  |  | Activity (Mus musculus [15]): Non-toxic; Activity (Mus musculus [17]): Non-toxic
CCC(C)c1cc(C(O)C(F)(F)F)cc(Br)c1O (configuration not stated) |  | Active | inactive | inactive |  | inactive |  |  | inactive | inactive |  | inactive | inactive | inactive | inactive | inactive | inactive | 0.5 | 1.7 |  | Activity (Mus musculus [26]): inactive; Activity (Mus musculus [27]): inactive
CC(C)c1cccc(C(C)C)c1O [PROPOFOL] |  |  |  |  |  |  |  |  |  |  |  |  |  |  |  |  |  |  |  | 38.6 | 
CC(C)c1cc(C(O)C(F)(F)F)ccc1O (configuration not stated) |  | Active | inactive | Active |  | inactive |  |  | inactive | Active |  | inactive | inactive | inactive | inactive | inactive | Active | 0.25 | 1.9 | 84.1 | Activity (Mus musculus [26]): inactive; Activity (Mus musculus [27]): inactive; Activity (Mus musculus [31]): inactive; Activity (Mus musculus [32]): inactive
CCC(C)c1cc(C(O)C(F)(F)F)cc(C(C)CC)c1O (configuration not stated) |  |  |  |  |  |  |  |  |  |  |  |  |  |  |  |  |  |  |  | 73 | 
CCc1cc(C(O)C(F)(F)F)ccc1O (configuration not stated) | Non-toxic | inactive | inactive | inactive | Non-toxic | inactive | Non-toxic |  | inactive | inactive | Non-toxic | inactive | inactive | inactive | inactive | inactive | inactive |  |  |  | Activity (Mus musculus [33]): inactive; Activity (Mus musculus [34]): inactive; Activity (Mus musculus [35]): Non-toxic; Activity (Mus musculus [36]): inactive; Activity (Mus musculus [37]): inactive; Activity (Mus musculus [20]): Non-toxic; Activity (Mus musculus [38]): inactive
CCC(C)c1cc(C(O)C(F)(F)F)ccc1O (configuration not stated) |  | Active | inactive | inactive |  | inactive |  |  | inactive | Active |  | inactive | inactive | inactive | inactive | inactive | inactive | 0.5 | 1.6 | 53.9 | 
Cc1cc(C(O)C(F)(F)F)ccc1O (configuration not stated) | Non-toxic | Active | inactive | Active | Non-toxic | inactive | Non-toxic | Non-toxic | inactive | inactive | Non-toxic | inactive | inactive | inactive |  | inactive | inactive |  |  |  | Activity (Mus musculus [33]): inactive; Activity (Mus musculus [26]): inactive; Activity (Mus musculus [2]): Non-toxic; Activity (Mus musculus [34]): inactive; Activity (Mus musculus [35]): Non-toxic; Activity (Mus musculus [36]): Active; Activity (Mus musculus [27]): inactive; Activity (Mus musculus [15]): Non-toxic; Activity (Mus musculus [17]): Non-toxic; Activity (Mus musculus [31]): inactive; Activity (Mus musculus [37]): inactive; Activity (Mus musculus [20]): Non-toxic; Activity (Mus musculus [38]): inactive; Activity (Mus musculus [32]): inactive
CC(C)c1cc(C(O)C(F)(F)F)cc(Br)c1O (configuration not stated) |  | inactive | inactive | inactive |  | inactive |  |  | inactive | inactive |  | inactive | inactive | inactive | inactive | inactive | inactive | 0.5 | 3.6 | 112 | 
